Assay results as given in ChEMBL document CHEMBL2062472, “N-(2-oxo-3-oxetanyl)carbamic acid esters as N-acylethanolamine acid amidase inhibitors: synthesis and structure-activity and structure-property relationships” (J Med Chem, 2012).

Experiments:
[1] = Apparent half life of the compound in rat plasma by HPLC analysis; format: ADME, cell-free; details: read-out: t1/2(app) (converted)
Summary of the method: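 Pooled heparinized plasma from male Wistar rats was diluted to 80% (v/v) with PBS pH 7.4. Compound was added at 5–100 μM final (1% DMSO) and incubated at 37 °C with shaking. Aliquots were quenched with 2 volumes of CH3CN, centrifuged, and analysed by RP-HPLC. t1/2 came from log[compound]-vs-time regression, as mean ± SD of three experiments.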

[2] = Apparent Half life of the compound in 0.01 M phosphate-buffered saline at pH 7.4; format: physicochemical; details: read-out: t1/2(app)
Summary of the method: (§1)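 Compound (from DMSO stock; 1% DMSO final) incubated at 1–100 μM final at 37 °C with shaking, ionic strength 0.15 M, in 0.01 M PBS pH 7.4 or 0.01 M phosphate buffer pH 5.0. Aliquots taken over time were analysed by RP-HPLC. Apparent t1/2 came from pseudo-first-order rate constants (linear regression of log[compound] vs time), reported as mean ± SD of three experiments.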

[3] = Apparent Half life of the compound in 0.01 M phosphate buffer at pH 5 in presence of 3 mM DTT; details: read-out: t1/2(app)
[4] = Apparent Half life of the compound in 0.01 M phosphate buffer at pH 5; format: physicochemical; details: read-out: t1/2(app); summary of the method: as §1
Albumin = Albumin (Bos taurus, UniProt P02769); assay: Apparent half life of the compound in bovine serum albumin in phosphate-buffered saline at pH 7.4; format: ADME; details: cattle, read-out: t1/2(app)
Chain of Albumin (P02769 whole entry): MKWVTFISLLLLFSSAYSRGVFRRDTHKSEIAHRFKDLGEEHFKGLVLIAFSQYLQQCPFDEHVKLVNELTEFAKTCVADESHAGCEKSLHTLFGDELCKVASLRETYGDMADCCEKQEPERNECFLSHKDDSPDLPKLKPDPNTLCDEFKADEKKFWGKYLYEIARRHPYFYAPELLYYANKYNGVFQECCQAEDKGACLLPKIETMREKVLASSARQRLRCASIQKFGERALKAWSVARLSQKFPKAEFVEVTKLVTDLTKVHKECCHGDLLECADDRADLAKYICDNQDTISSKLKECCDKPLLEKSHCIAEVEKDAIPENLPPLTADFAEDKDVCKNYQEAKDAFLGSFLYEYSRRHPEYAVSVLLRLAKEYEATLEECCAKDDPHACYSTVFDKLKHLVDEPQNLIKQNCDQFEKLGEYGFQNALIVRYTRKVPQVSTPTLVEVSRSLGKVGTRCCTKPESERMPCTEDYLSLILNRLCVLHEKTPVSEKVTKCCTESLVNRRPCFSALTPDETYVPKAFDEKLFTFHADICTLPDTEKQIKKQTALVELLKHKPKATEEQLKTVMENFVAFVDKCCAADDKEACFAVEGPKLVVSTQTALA
Summary of the method: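 Compound incubated at 5–100 μM final (1% DMSO) at 37 °C in 20 mg/mL bovine serum albumin in PBS pH 7.4. Aliquots were quenched with 2 volumes of CH3CN, centrifuged, and analysed by RP-HPLC. Apparent t1/2 came from pseudo-first-order regression of log[compound] vs time.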

[5] = Drug degradation in 0.01 M phosphate-buffered saline at pH 7.4 assessed as N-acylated L-serine product formation by HPLC-UV-MS analysis; format: physicochemical; details: buffer
Summary of the method: (§2)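 Compound incubated at 37 °C in 0.01 M phosphate buffer pH 5.0 or 0.01 M PBS pH 7.4 (μ = 0.15 M; 1% DMSO) for up to 3 days. Degradation products were followed by RP-HPLC-UV and ESI-MS on a C18 column with acetonitrile/10 mM ammonium acetate (pH 7.0) mobile phase. Products were quantified against calibration curves of pure standards.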

[6] = Drug degradation in 0.01 M phosphate buffer at pH 5 assessed as N-acylated L-serine product formation by HPLC-UV-MS analysis; format: physicochemical; summary of the method: as §2
[7] = Drug degradation in 0.01 M phosphate-buffered saline at pH 7.4 assessed as N-(2-Naphthoyl)-L-serine product formation by HPLC-UV-MS analysis; format: physicochemical; details: buffer; summary of the method: as §2
[8] = Drug degradation in 0.01 M phosphate buffer at pH 5 assessed as O-(2-naphthoyl)-L-serine product formation by HPLC-UV-MS analysis; format: physicochemical; summary of the method: as §2
[9] = Drug degradation in 0.01 M phosphate-buffered saline at pH 7.4 assessed as 2-naphtholic acid product formation after 24 hrs by HPLC-UV-MS analysis; format: physicochemical; details: buffer, pH 7.4, 24 h; summary of the method: as §2
[10] = Drug degradation in 0.01 M phosphate buffer at pH 5 assessed as N-(2-Naphthoyl)-L-serine product formation at > 2 hrs by HPLC-UV-MS analysis; format: physicochemical; details: pH 5, 2 h; summary of the method: as §2
[11] = Drug degradation in 0.01 M phosphate buffer at pH 5 assessed as time required for N-(2-Naphthoyl)-L-serine product formation by HPLC-UV-MS analysis; format: physicochemical; summary of the method: as §2
[12] = Drug degradation in 0.01 M phosphate buffer at pH 5 assessed as time required for O-(2-naphthoyl)-L-serine product formation by HPLC-UV-MS analysis; format: physicochemical; summary of the method: as §2
[13] = Drug degradation in 0.01 M phosphate buffer at pH 5 assessed as 2-Naphtholic acid product formation at > 2 hrs by HPLC-UV-MS analysis; format: physicochemical; details: pH 5, 2 h; summary of the method: as §2
[14] = target: T1, N-acylethanolamine-hydrolyzing acid amidase (Rattus norvegicus, UniProt Q5KTC7); assay: Inhibition of rat recombinant NAAA expressed in HEK293 cells using heptadecenoylethanolamide as substrate after 30 mins by LC/MS analysis; format: cell-based
T1 sequence (Q5KTC7 whole entry): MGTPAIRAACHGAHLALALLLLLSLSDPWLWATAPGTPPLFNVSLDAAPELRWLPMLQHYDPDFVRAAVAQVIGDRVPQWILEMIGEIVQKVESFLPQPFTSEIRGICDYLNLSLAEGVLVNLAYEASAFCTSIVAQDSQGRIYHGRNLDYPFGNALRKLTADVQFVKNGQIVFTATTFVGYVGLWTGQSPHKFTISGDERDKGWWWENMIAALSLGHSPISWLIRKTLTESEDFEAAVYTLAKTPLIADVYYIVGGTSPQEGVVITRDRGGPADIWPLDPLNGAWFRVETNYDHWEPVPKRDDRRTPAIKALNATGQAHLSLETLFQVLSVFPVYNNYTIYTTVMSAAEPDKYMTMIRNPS
Summary of the method: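 Recombinant rat NAAA incubated 30 min at 37 °C in 50 mM sodium hydrogen phosphate buffer pH 5.0 containing 0.1% Triton X-100, 3 mM DTT and heptadecenoylethanolamide substrate (50 mM as printed). The reaction was stopped with cold methanol containing 1 nmol heptadecanoic acid. Product was measured by LC/MS with negative ESI, selected ion monitoring at m/z 267.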

[15] = Apparent half life of the compound in 50% v/v human plasma by HPLC analysis in presence of eserine; format: ADME, cell-free; details: 50% v/v plasma, with eserine, read-out: t1/2(app)
Summary of the method: (§3)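 Rat or human plasma at 50% (v/v) was preincubated with BNPP, eserine, PMSF, EDTA or vehicle, then compound was added and kept at 37 °C. Aliquots taken at regular time points were quenched with 2 volumes of CH3CN, centrifuged, and analysed by RP-HPLC. Apparent t1/2 came from log[compound]-vs-time regression.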

[16] = Apparent half life of the compound in 50% v/v rat plasma by HPLC analysis in presence of eserine; format: ADME, cell-free; details: 50% v/v plasma, with eserine, read-out: t1/2(app); summary of the method: as §3
[17] = Apparent half life of the compound in 50% v/v human plasma by HPLC analysis in presence of EDTA; format: ADME, cell-free; details: 50% v/v plasma, with EDTA, read-out: t1/2(app); summary of the method: as §3
[18] = Apparent half life of the compound in 50% v/v human plasma by HPLC analysis in presence of PMSF; format: ADME, cell-free; details: 50% v/v plasma, with PMSF, read-out: t1/2(app); summary of the method: as §3
[19] = Apparent half life of the compound in 50% v/v rat plasma by HPLC analysis in presence of EDTA; format: ADME, cell-free; details: 50% v/v plasma, with EDTA, read-out: t1/2(app); summary of the method: as §3
[20] = Apparent half life of the compound in 50% v/v rat plasma by HPLC analysis in presence of PMSF; format: ADME, cell-free; details: 50% v/v plasma, with PMSF, read-out: t1/2(app); summary of the method: as §3
[21] = Apparent half life of the compound in 50% v/v human plasma by HPLC analysis; format: ADME, cell-free; details: 50% v/v plasma, read-out: t1/2(app); summary of the method: as §3
[22] = Apparent half life of the compound in 50% v/v rat plasma by HPLC analysis; format: ADME, cell-free; details: 50% v/v plasma, read-out: t1/2(app); summary of the method: as §3
[23] = Apparent half life of the compound in 50% v/v human plasma by HPLC analysis in presence of BNPP; format: ADME, cell-free; details: 50% v/v plasma, with BNPP, read-out: t1/2(app); summary of the method: as §3
[24] = Apparent half life of the compound in 50% v/v rat plasma by HPLC analysis in presence of BNPP; format: ADME, cell-free; details: 50% v/v plasma, with BNPP, read-out: t1/2(app); summary of the method: as §3

Compound | half-life [1] [min] | half-life [2] [min] | half-life [3] [min] | half-life [4] [min] | half-life (Albumin) [min] | Drug degradation [5] | Drug degradation [6] | IC50 [14] [nM] | further results
O=C(N[C@H]1COC1=O)OCc1ccccc1 | < 0.167 | 26.7 | 30.5 | 39.2 | 1.2 | – | – | – | –
O=C(CCc1ccccc1)N[C@H]1COC1=O | < 0.167 | 18 | 19 | 23.1 | 7 | Active | Active | – | –
C[C@H]1OC(=O)[C@H]1NC(=O)CCc1ccccc1 | < 0.167 | 73.8 | 100 | 135 | 16 | Active | Active | – | –
O=C1OCC1CCCCc1ccccc1 (centres undefined) | 0.233 | 93.5 | 114 | 115 | 15.1 | – | – | – | –
O=C(N[C@H]1COC1=O)c1ccc2ccccc2c1 | < 0.167 | 9.8 | 15.9 | 19 | < 1 | Active | Active | – | Drug degradation [7]: Active; Drug degradation [8]: Active; Drug degradation [9]: Active; Drug degradation [10]: Active; Time [11]: <= 2 hr; Time [12]: <= 2 hr; Drug degradation [13]: Active
CCOC(=O)c1ccc2cc(C(=O)N[C@H]3COC3=O)ccc2c1 | 1.25 | 12.1 | 20.9 | 25.1 | 3.2 | Active | Active | – | –
COc1ccc2cc(C(=O)N[C@H]3COC3=O)ccc2c1 | 0.483 | 8.2 | 19.1 | 18.1 | < 1 | Active | Active | – | –
O=C(N[C@H]1COC1=O)c1ccc(C(=O)Oc2ccccc2)cc1 | < 0.167 | 9.8 | 19.5 | 23.7 | 2.7 | Active | Active | – | –
O=C(N[C@H]1COC1=O)c1ccc(OCc2ccccc2)cc1 | 1.08 | 13.4 | 18.8 | 23.2 | 5.8 | Active | Active | – | –
O=C(N[C@H]1COC1=O)c1ccc(-c2ccccc2)cc1 | 0.533 | 12.6 | 20.9 | 28.4 | 3.3 | Active | Active | – | –
O=C(N[C@@H](CO)C(=O)O)OCc1ccccc1 | – | – | – | – | – | – | – | > 100000 | –
C[C@@H]1OC(=O)[C@@H]1NC(=O)OCCCCCc1ccccc1 | < 0.167 | 110 | 134 | 194 | 11.4 | – | – | 130 | –
O=C(N[C@@H]1COC1=O)OCc1ccccc1 | – | – | – | – | – | – | – | 700 | –
CC(C)(C)OC(=O)N[C@H]1COC1=O | < 0.167 | 33.7 | 39 | 43.4 | 19.6 | – | – | 580 | –
CC(C)(C)OC(=O)N[C@@H]1COC1=O | – | – | – | – | – | – | – | 500 | –
O=C(NCc1ccccc1)N[C@H]1COC1=O | < 0.167 | 3.3 | 25.1 | 29.7 | 4.6 | – | – | 15000 | –
O=C(NCc1ccccc1)N[C@@H]1COC1=O | – | – | – | – | – | – | – | 49200 | –
C[C@H]1OC(=O)[C@H]1NC(=O)OCc1ccccc1 | – | – | – | – | – | – | – | 10000 | –
C[C@@H]1OC(=O)[C@@H]1NC(=O)OCc1ccccc1 | < 0.167 | 108 | 127 | 185 | 5.1 | – | – | 1000 | –
C[C@H]1OC(=O)[C@H]1NC(=O)OC(C)(C)C | 0.217 | 143 | 149 | 217 | 121 | – | – | > 80000 | –
C[C@@H]1OC(=O)[C@@H]1NC(=O)OC(C)(C)C | 0.183 | 122 | 147 | 241 | 129 | – | – | 220 | half-life [15]: 13.8 min; half-life [16]: 4.19 min; half-life [17]: 32 min; half-life [18]: 11.5 min; half-life [19]: 0.34 min; half-life [20]: 7.13 min; half-life [21]: 2.99 min; half-life [22]: 0.53 min; half-life [23]: 4.7 min; half-life [24]: 3.29 min
C[C@@H]1OC(=O)[C@H]1NC(=O)OC(C)(C)C | < 0.167 | 80.7 | 80.4 | 93.8 | 87.7 | – | – | 190 | –
C[C@H]1OC(=O)[C@@H]1NC(=O)OC(C)(C)C | – | – | – | – | – | – | – | 4900 | –
O=C(N[C@H](CO)C(=O)O)OCc1ccccc1 | – | – | – | – | – | – | – | > 100000 | –
O=C(NC1CCC1=O)OCc1ccccc1 (racemic) | – | – | – | – | – | – | – | > 100000 | –
O=C(NC1CCC1)OCc1ccccc1 [CYCLOBUTYLCARBAMIC ACID BENZYL ESTER] | – | – | – | – | – | – | – | > 100000 | –
